Screens (PubChem BioAssay)
Rows were chosen to be rich in hits. Some 12% of all compounds tested hit in one or more screens of this group.
RAM inhibit = blocks the yeast RAM network | S. cerevisiae dse1pr::URA3 reporter, 5-FOA growth OD615, 2 d; analog-sensitive cbk1-as2 kinase mutant strain | inhibition, % at 50 µM | 190,000 tested, 1.8% active | AID 868;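 active = inhibition above a set limit, 3 SD over mean compound inhibition, cut at about 8.4% in these data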;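 also: inhibition rescues growth on 5-FOA so higher OD means more RAM inhibition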
L major viab = inhibitors of Leishmania major promastigote growth | Leishmania major promastigotes, resazurin fluorescence viability | inhibition, % at 10 µM | 200,000 tested, 9% active | AID 1063; in the data active = inhibition above about 50%;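 also: promastigotes grown with compound for 44 hours at 28 °C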
ABCB1 block = human ABCB1 inhibition, ABCG2 as counter-screen; P08183; CCRF-Adr cells, JC-1 efflux, flow cytometry; inhibition, % at 6.6 µM; 190,000 tested, 0.067% active; AID 1326; in the data active = inhibition above about 40%;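 also: higher value means more JC-1 retained so stronger ABCB1 efflux block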
ABCG2 block = inhibitors of human ABCG2 transporter, ABCB1 counter-screen; Q9UNQ0; inhibition, % at 6.6 µM; IgMXP3 cells, JC-1 efflux, flow cytometry; AID 1325; 190,000 tested, 0.1% active;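 active = inhibition above 80%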
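material = IgMXP3 (ABCG2) plus far-red-tagged CCRF-Adr (ABCB1) cells | amount = 3 million cells/mL, equal mix of both lines | also added = JC-1 transporter substrate | dosing = one concentration, 6.6 µM final | schedule = 10 min at 25 °C | measured by = flow cytometric JC-1 green MFI at 530 nm | read-out basis = percent efflux inhibition, scaled nicardipine 100% to DMSO 0%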
WT yeast gro inh = growth inhibition of WT yeast, mitochondrial fusion screen; inhibition, % at 10 µM; 190,000 tested, 2.1% active; AID 1362; mitochondrial fusion phenotypic screen, WT strain; in the data active = inhibition above about 58%; tested in S. cerevisiae
L major 1uM = L. major promastigote growth inhibition, 1 uM repeat; shares compounds with L major viab; resazurin fluorescence, 48 h; inhibition, % at 1 µM; 1,100 tested, 13% active;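 active = inhibition above about 50% in both repeat tests, limit read from the data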
Numbers stand for hits; – = inactive; ? = inconclusive; · = not tested or not shown.

SMILES | RAM inhibit | L major viab | ABCB1 block | ABCG2 block | WT yeast gro inh | L major 1uM
COc1ccc(-c2nn(-c3ccccc3C)cc2CNCCc2cnc[nH]2)cc1F | – | 96 | – | – | – | –
Cc1ccc(-n2[nH]c(C)c(/C=N/NC(=O)c3ccc([N+](=O)[O-])cc3)c2=O)c(C)c1 | – | – | – | – | – | ·
O=C(Oc1ccc(Cl)c2cccnc12)c1cccc([N+](=O)[O-])c1 | – | 99 | – | – | – | –
CCOC(=O)C1=C(C)OC(N)=C(C#N)C1c1cccc(C)c1 (stereo not drawn) | – | – | – | – | – | ·
CCn1cc(C(=O)OCC(=O)c2cc(C)n(-c3ccccc3)c2C)c(=O)c2ccc(C)nc21 | – | – | – | – | – | ·
COc1ccc(-c2cc(CNC(C)=O)on2)cc1 | – | – | – | – | – | ·
OC(COCC1COc2ccccc2O1)CN1CCc2ccccc2C1 (stereo not drawn) | – | 99 | – | – | – | –
Cc1ccccc1NC(=S)N(CCN1CCCCCC1)Cc1cccs1 | – | – | – | – | – | ·
C=CCn1c(C)cc(C(=O)CSc2nnc(NC(C)C)s2)c1C | – | – | – | – | – | ·
Cc1cc(OC(=O)C(c2ccccc2)c2ccccc2)c([N+](=O)[O-])c(=O)[nH]1 | – | 58 | – | – | – | –
S=C(NCc1ccc2c(c1)OCO2)NCc1ccc2c(c1)OCO2 | – | – | – | – | – | ·
Cc1cc(C(c2nnnn2Cc2ccccc2)N2CCOCC2)c(C)n1-c1ccc2c(c1)OCO2 (stereo not drawn) | – | 61 | – | – | – | –
Cc1noc(NS(=O)(=O)c2ccc(NC(=O)c3ccc(N4C(=O)c5ccccc5C4=O)cc3)cc2)c1C | – | – | – | – | – | ·
NC1=NC2=C(CCCC2)C2(CCCCC2)S1 | – | 54 | – | – | – | –
Cc1ccc([N+](=O)[O-])cc1-c1ccc(/C=N/NC(=O)c2cc3c(ccc4ccccc43)o2)o1 | – | 100 | – | – | – | –
Cc1ccc(C(=O)Nc2ccnc(-c3ccncc3)n2)cc1 | – | – | – | – | – | ·
Cc1ccc(S(=O)(=O)N/N=c2\oc3ccccc3cc2C(=O)Nc2cccc(C)c2)cc1 | – | 71 | – | – | – | –
Cc1cc(C=O)c2c(c1)C=CC1(Oc3ccccc3C(=O)N1C)O2 (stereo not drawn) | – | 100 | – | – | – | –
O=C(Cc1cccs1)NNC(=O)c1ccc(F)cc1 | – | – | – | – | – | ·
O=[N+]([O-])c1ccc(N2CCN(C(=S)NCc3ccc(Cl)cc3)CC2)cc1 | 9.3 | 68 | – | – | – | –
Cc1cc(C)n(S(=O)(=O)/C=C/c2ccccc2)n1 | – | 98 | – | – | – | –
C/C(=N\N1CCN(C2c3ccccc3-c3ccccc32)CC1)c1ccncc1 | – | – | – | – | – | ·
Cc1ccccc1N=C1Nc2ccccc2CS1 | – | 51 | – | – | – | –
NCCc1nnc(SCc2ccc(F)cc2)o1 | – | – | – | – | – | ·
Cc1nc2ccc(C(C(F)(F)F)(C(F)(F)F)C(F)(F)F)cc2[nH]1 | – | 100 | – | – | – | –
SMILES | RAM inhibit | L major viab | ABCB1 block | ABCG2 block | WT yeast gro inh | L major 1uM
Cc1cc(C)c2c(c1)-c1cc(C)nn1C(c1ccc3c(c1)OCO3)N2 (stereo not drawn) | – | 99 | – | – | – | 76
Cc1ccc(-c2nnc(Sc3nc4ccccc4o3)c3ccccc23)cc1 | – | 76 | – | – | – | –
C=C(C)c1cccc(C(C)(C)NC(=O)N(C)C2CCN(C)CC2)c1 | – | 98 | – | – | – | –
O=[N+]([O-])c1ccc2c(c1)C(N1CCOCC1)/C(=C/COc1ccc3ccccc3c1Br)O2 (stereo not drawn) | – | 97 | – | – | – | –
COc1cccc(N2C(C(C)=O)=NN(c3ccccc3)C2c2ccc(N3CCOCC3)cc2)c1 (stereo not drawn) | – | – | – | – | – | ·
CCOC(=O)N1CCC(=NNC(=O)c2ccccc2F)CC1 | – | – | – | – | – | ·
CC(C)CC(=O)OC1C(N2CCOCC2)c2c(ccc(/C=C/C(=O)N3CCOCC3)c2O)OC1(C)C (stereo not drawn) | – | 90 | · | · | – | –
O=C(O)/C=C/C(=O)NC1CCS(=O)(=O)C1 (stereo not drawn) | – | 61 | – | – | – | –
CC(C)(C)c1cc(CSC(=S)NC2CCS(=O)(=O)C2)c(Br)c(C(C)(C)C)c1 (stereo not drawn) | – | 95 | – | – | – | –
O=C(/C=C/c1ccccc1)CC(O)(c1ccccc1)C(F)(F)F (stereo not drawn) | – | 100 | – | – | – | 76
COc1cccc(C2C(C(=O)c3ccco3)=C(O)C(=O)N2CCN(C)C)c1OC (stereo not drawn) | – | 62 | – | – | – | –
OCC1(Cc2ccccc2)CCN(C2CCN(c3ccccc3F)CC2)CC1 | – | 86 | – | – | – | ?
CN(C(=O)Nc1ccc(Cl)cc1Cl)[C@H]1c2cc(Br)ccc2OC[C@H]1CO | – | – | – | – | – | ·
CC(C)(C)NC(=O)CN(Cc1cccs1)C(=O)C1COc2ccccc2O1 (stereo not drawn) | – | – | – | – | – | ·
O=C1CCC([N+](=O)[O-])C(c2cccc(Br)c2)N1 (stereo not drawn) | – | 54 | – | – | – | –
COC(=O)Cc1csc(Nc2ccc(F)c(Cl)c2)n1 | – | – | – | – | – | ·
COc1ccc(-c2cc(C3CCN(C(=O)OC(C)(C)C)CC3)[nH]n2)cc1 | – | – | – | – | – | ·
COc1c(/C=N/NC(N)=S)c(C)nn1-c1ccccc1 | – | 58 | – | – | – | –
Cc1cc(/C=C(\C#N)C(=O)NCC2CCCO2)c(C)n1-c1ccc(Cl)cc1 (stereo not drawn) | – | – | – | – | – | ·
CCn1cc[n+](C)c1P(c1ccccc1)c1ccccc1 | – | 98 | – | – | – | –
Cc1ccc(NC(=O)CN2CCC(NC(=O)Cc3ccccc3)CC2)cc1C | – | – | – | – | – | ·
CC1(C)OC(=O)N(c2ccccc2)C12C=Cc1c(ccc3ccccc13)O2 (stereo not drawn) | – | 83 | – | – | 78 | –
CC(C)N(Cc1nc(-c2ccc(Cl)cc2)no1)Cc1nccn1C | – | – | – | – | – | ·
COc1ccc(NC(=O)CNC(=O)c2cccs2)cc1Cl | – | – | – | – | – | ·
CCOC(=O)c1oc2cccc(OCC(O)CNC(C)C)c2c1C (stereo not drawn) | – | 101 | – | – | 69 | –
SMILES | RAM inhibit | L major viab | ABCB1 block | ABCG2 block | WT yeast gro inh | L major 1uM
Cc1ccccc1NC(=O)c1ccccc1NC(=O)CCC(=O)O | – | – | – | – | – | ·
COc1ccc(S(=O)(=O)Nc2ccccc2C(N)=O)cc1OC | – | – | – | – | – | ·
CCOC(=O)N1CCN(S(=O)(=O)c2ccc(C)cc2)C1c1ccccc1 (stereo not drawn) | – | – | – | – | – | ·
CC(C)(C)c1nn(-c2ccccc2)c2nc(Cl)c(C=O)cc12 | · | 96 | – | – | – | –
Clc1ccc(CN2C3=NCCCN3c3ccccc32)cc1 | – | 100 | – | – | – | –
Oc1ccc(-c2nc3c4c(ncn3n2)-c2ccccc2CC42CCCC2)cc1 | – | 87 | – | – | 96 | –
O=C(Nc1ccc(N2CCN(C(=O)c3ccco3)CC2)cc1)c1cccnc1Cl | – | – | – | – | – | ·
Cc1ccc(-c2nnc(SCC#CCOC(=O)c3cccs3)o2)cc1 | – | – | – | – | – | ·
Cc1nc(N[C@@H](Cc2ccccc2)C(=O)O)c2oc3ccccc3c2n1 | – | – | – | – | – | ·
Cc1ccc(C(=O)NC2CC3CCCC(C2)N3C(=S)NCc2ccco2)cc1 (stereo not drawn) | – | – | – | – | – | ·
CCOC(=O)C(Cc1ccc(O)cc1)NC(=O)CNC(=O)C1CCCN1C(=O)OC(C)(C)C (stereo not drawn) | – | – | – | – | – | ·
